Assay results taken from ChEMBL document CHEMBL1143842, “Efficacy of tachyplesin III, colistin, and imipenem against a multiresistant Pseudomonas aeruginosa strain” (Antimicrob Agents Chemother, 2007).
Converted amounts (≈) assume the structure as drawn. The source made the active and inactive calls. No cut-off for these calls is given here.

Key:
[1] = system: Pseudomonas aeruginosa; test: Antibacterial activity against Pseudomonas aeruginosa ATCC 27853 infected in BALB/c mouse blood at 20 mg/kg, iv after 24 hrs; format: functional
Method in brief: (§1)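 Male BALB/c mice (25–30 g) were anesthetized with ketamine 30 mg/kg i.m. They were challenged via the tail vein with 2.0 × 10^7 CFU log-phase bacteria in saline. Drug or saline was given i.v. immediately after challenge, 20 mice per group. Tail-vein blood was taken at 24 h, serially diluted and plated on blood agar for 48 h at 35°C, and CFU were counted. Detection limit was 10 CFU/ml.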

[2] = system: Pseudomonas aeruginosa; test: Effect on Pseudomonas aeruginosa clinical isolate induced sepsis in BALB/c mouse assessed as mortality at 20 mg/kg, iv for 72 hrs; format: functional
Method in brief: (§2)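 Male BALB/c mice, 25–30 g, housed singly, anesthetized with ketamine 30 mg/kg im. Log-phase bacteria (grown in brain heart infusion broth, resuspended in saline) given iv via tail vein, 2.0 × 10^7 CFU. Drug at 1 or 20 mg/kg iv immediately post-challenge; saline controls. 20 mice/group; lethality over 72 h, compared by Fisher's exact test.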

[3] = system: Pseudomonas aeruginosa; test: Effect on Pseudomonas aeruginosa ATCC 27853 induced sepsis in BALB/c mouse assessed as mortality at 20 mg/kg, iv for 72 hrs; format: functional; method in brief: as §2
[4] = system: Pseudomonas aeruginosa; test: Antimicrobial activity against Pseudomonas aeruginosa ATCC 27853 by broth microdilution method; format: functional
Method in brief: (§3)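 CLSI broth microdilution in Mueller-Hinton broth with an inoculum of 5 × 10^5 CFU/ml, incubated 18 h at 37°C in air. Plates were shaken throughout when the peptide was tested. The MIC was the lowest concentration inhibiting visible growth. Run in triplicate.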

[5] = system: Pseudomonas aeruginosa; test: Antibacterial activity against Pseudomonas aeruginosa clinical isolates infected in BALB/c mouse blood at 20 mg/kg, iv after 24 hrs; format: functional; method in brief: as §1
[6] = system: Pseudomonas aeruginosa; test: Antimicrobial activity against Pseudomonas aeruginosa clinical isolates by broth microdilution method; format: functional; method in brief: as §3
[7] = system: Pseudomonas aeruginosa; test: Reduction of Pseudomonas aeruginosa clinical isolate infection induced TNFalpha levels in BALB/c mouse plasma after 24 hrs by ELISA; format: functional, organism-based
Method in brief: (§4)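 Male BALB/c mice were infected i.v. with 2.0 × 10^7 CFU and treated i.v. immediately afterwards. Tail-vein plasma was sampled at 0, 6, 12, 24 and 48 h. IL-6 and TNF-α were measured by ELISA in duplicate, with sensitivity limits of 12 pg/ml and 0.05 ng/ml respectively.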

[8] = system: Pseudomonas aeruginosa; test: Reduction of Pseudomonas aeruginosa clinical isolate infection induced IL6 levels in BALB/c mouse plasma after 24 hrs by ELISA; format: functional, organism-based; method in brief: as §4
[9] = system: Pseudomonas aeruginosa; test: Reduction of Pseudomonas aeruginosa ATCC 27853 infection induced TNFalpha levels in BALB/c mouse plasma after 24 hrs by ELISA; format: functional, organism-based; method in brief: as §4
[10] = system: Pseudomonas aeruginosa; test: Reduction of Pseudomonas aeruginosa clinical isolate infection induced endotoxin levels in BALB/c mouse plasma after 24 hrs by ELISA; format: functional, organism-based
[11] = system: Pseudomonas aeruginosa; test: Reduction of Pseudomonas aeruginosa ATCC 27853 infection induced endotoxin levels in BALB/c mouse plasma after 24 hrs by ELISA; format: functional, organism-based
[12] = system: Pseudomonas aeruginosa; test: Reduction of Pseudomonas aeruginosa ATCC 27853 infection induced IL6 levels in BALB/c mouse plasma after 24 hrs by ELISA; format: functional, organism-based; method in brief: as §4
[13] = system: Pseudomonas aeruginosa; test: Antibacterial activity against Pseudomonas aeruginosa ATCC 27853 infected in BALB/c mouse blood at 1 mg/kg, iv after 24 hrs; format: functional; method in brief: as §1
[14] = system: Pseudomonas aeruginosa; test: Antibacterial activity against Pseudomonas aeruginosa clinical isolates infected in BALB/c mouse blood at 1 mg/kg, iv after 24 hrs; format: functional; method in brief: as §1
[15] = system: Pseudomonas aeruginosa; test: Effect on Pseudomonas aeruginosa ATCC 27853 induced sepsis in BALB/c mouse assessed as mortality at 1 mg/kg, iv for 72 hrs; format: functional; method in brief: as §2
[16] = system: Pseudomonas aeruginosa; test: Effect on Pseudomonas aeruginosa clinical isolate induced sepsis in BALB/c mouse assessed as mortality at 1 mg/kg, iv for 72 hrs; format: functional; method in brief: as §2

Row | Molecule | CFU [1] | Activity [2] [%] | Activity [3] [%] | MIC [4] [µg/mL] | CFU [5] | MIC [6] [µg/mL] | Activity [7] | Activity [8] | Activity [9] | Activity [10] | Activity [11] | Activity [12] | CFU [13] | CFU [14] | Activity [15] [%] | Activity [16] [%]
1 | C[C@@H](O)[C@H]1C(=O)N2C(C(=O)O)=C(SCCNC=N)C[C@H]12 [IMIPENEM ANHYDROUS] | 2.8 10^3/ml | 80 | 30 | 0.5 (≈ 1.67 µM) | 8.7 10^6/ml | 32 (≈ 107 µM) |  |  |  |  |  |  |  |  |  | 
2 | CC[C@H](C)[C@H](NC(=O)CNC(=O)[C@H](CCCNC(=N)N)NC(=O)[C@H](Cc1ccc(O)cc1)NC(=O)[C@H](CS)NC(=O)[C@@H](NC(=O)[C@H](CCCNC(=N)N)NC(=O)[C@H](Cc1ccccc1)NC(=O)[C@H](CS)NC(=O)[C@H](Cc1c[nH]c2ccccc12)NC(=O)[C@@H](N)CCCCN)C(C)C)C(=O)N[C@@H](CS)C(=O)N[C@@H](Cc1ccc(O)cc1)C(=O)N[C@@H](CCCNC(=N)N)C(=O)N[C@@H](CCCCN)C(=O)N[C@@H](CS)C(=O)NC(CCCNC(=N)N)C(N)=O (single isomer, unassigned) [TACHYPLESIN III] |  |  |  |  |  |  | Active | Active | Active | Active | Active | Active |  |  |  | 
3 | COLISTIN |  |  |  | 4 |  | 8 | Active | Active | Active | Active | Active | Active | 6 10^4/ml | 1.4 10^4/ml | 40 | 30
